What was measured:
Mycobacterium avium [1] = experiment: Antituberculosis activity against Mycobacterium avium JTC981 isolated from bongo fecal sample assessed as minimum drug level required for inhibition by MGIT 960 susceptibility test; format: functional, Feces
Outline: (§1)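 10^5 to 10^6 CFU from single-cell suspensions inoculated in duplicate into MGIT ParaTB medium with supplement and egg yolk. Drugs were at final 0.5–64.0 μg/ml, with 128.0 μg/ml added for some strains. Tubes were incubated at 37°C in MGIT 960. Inhibition is the lowest concentration giving a time to detection longer than a drug-free 1:100 inoculum control. Killing is no positive signal through 56 days.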

Escherichia coli [2] = experiment: Antituberculosis activity against Escherichia coli ATCC 25922 clinical isolate assessed as minimum drug level required for killing after 56 days by MGIT 960 susceptibility test; format: functional
[3] = system: Mycobacterium avium subsp. paratuberculosis; experiment: Antituberculosis activity against Mycobacterium paratuberculosis UCF-7 isolated from Crohn's disease patient assessed as colony counts at 2 ug after 12 days by MGIT 960 susceptibility test; format: functional
Mycobacterium avium [4] = experiment: Antituberculosis activity against Mycobacterium avium 104 isolated from AIDS patient assessed as minimum drug level required for inhibition by MGIT 960 susceptibility test; format: functional; outline: as §1
[5] = system: Mycobacterium avium subsp. paratuberculosis; experiment: Antituberculosis activity against Mycobacterium paratuberculosis ATCC 19698 isolated from bovine assessed as lowest drug level producing inhibition at 10^6 CFU of inoculum by MGIT 960 susceptibility test; format: functional
Outline: (§2)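 M. paratuberculosis ATCC 19698 at 10^6 CFU per MGIT ParaTB tube in duplicate, drugs at final 1.0–64.0 μg/ml, 37°C in MGIT 960. Inhibition is the lowest concentration whose time to detection exceeds the 1:100 diluted-inoculum solvent control. No detectable growth means the tube never signals positive through 56 days.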

[6] = system: Mycobacterium avium subsp. paratuberculosis; experiment: Antituberculosis activity against Mycobacterium paratuberculosis UCF-7 isolated from Crohn's disease patient assessed as colony counts at 4 ug after 12 days by MGIT 960 susceptibility test; format: functional
Mycolicibacterium phlei = experiment: Antituberculosis activity against Mycobacterium phlei ATCC 11758 assessed as minimum drug level required for inhibition by MGIT 960 susceptibility test; format: functional
Outline: (§3)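 MGIT ParaTB tubes were supplemented with egg yolk and inoculated in duplicate with 10^5 to 10^6 CFU from single-cell suspensions. Thiopurines were dissolved in 0.05 M NaOH in 10 mM PBS and tested at final 0.5 to 64.0 μg/ml, with 128.0 μg/ml added for some strains. Tubes ran at 37°C in the MGIT 960. The value is the lowest concentration giving a time-to-detection longer than a drug-free 1:100 inoculum control.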

[7] = system: Mycobacterium avium subsp. paratuberculosis; experiment: Antituberculosis activity against Mycobacterium paratuberculosis UCF-7 isolated from Crohn's disease patient assessed as minimum drug level required for inhibition by MGIT 960 susceptibility test; format: functional; outline: as §1
[8] = system: Mycobacterium avium subsp. paratuberculosis; experiment: Antituberculosis activity against Mycobacterium paratuberculosis B213 isolated from bovine assessed as minimum drug level required for inhibition by MGIT 960 susceptibility test; format: functional; outline: as §1
[9] = system: Mycolicibacterium smegmatis; experiment: Antituberculosis activity against Mycobacterium smegmatis ATCC 14468 assessed as minimum drug level required for killing after 56 days by MGIT 960 susceptibility test; format: functional; outline: as §1
Mycobacterium avium [10] = experiment: Antituberculosis activity against Mycobacterium avium ATCC 25291 isolated from chicken assessed as minimum drug level required for inhibition by MGIT 960 susceptibility test; format: functional; outline: as §1
Enterococcus faecalis [11] = experiment: Antituberculosis activity against Enterococcus faecalis ATCC 29212 isolated from human urine assessed as minimum drug level required for inhibition by MGIT 960 susceptibility test; format: functional
[12] = system: Mycobacterium avium subsp. paratuberculosis; experiment: Antituberculosis activity against Mycobacterium paratuberculosis B244 isolated from bovine assessed as minimum drug level required for killing after 56 days by MGIT 960 susceptibility test; format: functional; outline: as §1
[13] = system: Mycobacterium avium subsp. paratuberculosis; experiment: Antituberculosis activity against Mycobacterium paratuberculosis ATCC 19698 isolated from bovine assessed as minimum drug level resulting in no detectable growth at 10^6 CFU of inoculum after 56 days by MGIT 960 susceptibility test; format: functional; outline: as §2
[14] = system: Mycobacterium avium subsp. paratuberculosis; experiment: Antituberculosis activity against Mycobacterium paratuberculosis UCF-8 isolated from Crohn's disease patient assessed as minimum drug level required for inhibition by MGIT 960 susceptibility test; format: functional; outline: as §1
[15] = system: Mycobacterium avium subsp. paratuberculosis; experiment: Antituberculosis activity against Mycobacterium paratuberculosis UCF-4 isolated from Crohn's disease patient assessed as minimum drug level required for killing after 56 days by MGIT 960 susceptibility test; format: functional; outline: as §1
[16] = system: Mycobacterium avium subsp. paratuberculosis; experiment: Antituberculosis activity against Mycobacterium paratuberculosis ATCC 19698 isolated from bovine assessed as lowest drug level producing inhibition at 10^6 CFU of inoculum by agar counting method; format: functional
Outline: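 ATCC 19698 at 10^6 CFU was exposed to drug (1.0–64.0 μg/ml) in MGIT ParaTB medium at 37°C. Aliquots taken at 3 and 5 days were centrifuged, resuspended in PBS and declumped with glass beads. Serial dilutions were plated in quadruplicate on 7H10/OADC/mycobactin J and counted after 8 weeks. Inhibition is the lowest concentration giving a 2 log10 (99%) CFU reduction.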

Mycobacterium avium [17] = experiment: Antituberculosis activity against Mycobacterium avium ATCC 35712 isolated from chicken assessed as minimum drug level required for inhibition by MGIT 960 susceptibility test; format: functional; outline: as §1
Mycobacterium avium [18] = experiment: Antituberculosis activity against Mycobacterium avium JTC981 isolated from bongo fecal sample assessed as minimum drug level required for killing within 15 days by MGIT 960 susceptibility test; format: functional, Feces
Escherichia coli [19] = experiment: Antituberculosis activity against Escherichia coli ATCC 25922 clinical isolate assessed as minimum drug level required for inhibition by MGIT 960 susceptibility test; format: functional
[20] = system: Mycobacterium avium subsp. paratuberculosis; experiment: Antituberculosis activity against Mycobacterium paratuberculosis B236 isolated from bovine assessed as minimum drug level required for inhibition by MGIT 960 susceptibility test; format: functional; outline: as §1
[21] = system: Mycobacterium avium subsp. paratuberculosis; experiment: Antituberculosis activity against Mycobacterium paratuberculosis UCF-4 isolated from Crohn's disease patient assessed as minimum drug level required for inhibition by MGIT 960 susceptibility test; format: functional; outline: as §1
[22] = system: Mycobacterium avium subsp. paratuberculosis; experiment: Antituberculosis activity against Mycobacterium paratuberculosis UCF-5 isolated from Crohn's disease patient assessed as minimum drug level required for killing after 56 days by MGIT 960 susceptibility test; format: functional; outline: as §1
Mycobacterium avium [23] = experiment: Antituberculosis activity against Mycobacterium avium ATCC 25291 isolated from chicken assessed as minimum drug level required for killing within 15 days by MGIT 960 susceptibility test; format: functional
[24] = system: Mycolicibacterium smegmatis; experiment: Antituberculosis activity against Mycobacterium smegmatis ATCC 14468 assessed as minimum drug level required for inhibition by MGIT 960 susceptibility test; format: functional; outline: as §3
Mycobacterium avium [25] = experiment: Antituberculosis activity against Mycobacterium avium WSLH1544 isolated from water assessed as minimum drug level required for killing within 15 days by MGIT 960 susceptibility test; format: functional
[26] = system: Mycobacterium avium subsp. paratuberculosis; experiment: Antituberculosis activity against Mycobacterium paratuberculosis UCF-5 isolated from Crohn's disease patient assessed as minimum drug level required for inhibition by MGIT 960 susceptibility test; format: functional; outline: as §1
Enterococcus faecalis [27] = experiment: Antituberculosis activity against Enterococcus faecalis ATCC 29212 isolated from human urine assessed as minimum drug level required for killing after 56 days by MGIT 960 susceptibility test; format: functional
[28] = system: Mycobacterium avium subsp. paratuberculosis; experiment: Antituberculosis activity against Mycobacterium paratuberculosis B238 isolated from bovine assessed as minimum drug level required for killing after 56 days by MGIT 960 susceptibility test; format: functional; outline: as §1
[29] = system: Mycobacterium avium subsp. paratuberculosis; experiment: Antituberculosis activity against Mycobacterium paratuberculosis B236 isolated from bovine assessed as minimum drug level required for killing after 56 days by MGIT 960 susceptibility test; format: functional; outline: as §1
Mycobacterium avium [30] = experiment: Antituberculosis activity against Mycobacterium avium WSLH1544 isolated from water assessed as minimum drug level required for inhibition by MGIT 960 susceptibility test; format: functional; outline: as §1

## Sc1ncnc2nc[nH]c12 [MERCAPTOPURINE ANHYDROUS]
Mycobacterium avium [1]
  Activity: >64 µg/mL
Escherichia coli [2]
  Activity: >128 µg/mL
[3]
  log10CFU/ml: 3.87
Mycobacterium avium [4]
  Activity: >64 µg/mL
[5]
  Activity: 1 µg/mL
[6]
  log10CFU/ml: 3.19
Mycolicibacterium phlei
  Activity: 1 µg/mL
[7]
  Activity: <1 µg/mL
[8]
  Activity: 4 µg/mL
[9]
  Activity: >128 µg/mL
Mycobacterium avium [10]
  Activity: >64 µg/mL
Enterococcus faecalis [11]
  Activity: >128 µg/mL
[12]
  Activity: >32 µg/mL
[13]
  Activity: 32 µg/mL
[14]
  Activity: <1 µg/mL
[15]
  Activity: >32 µg/mL
[16]
  Activity: 1 µg/mL
Mycobacterium avium [17]
  Activity: >64 µg/mL
Mycobacterium avium [18]
  Activity: >64 µg/mL
Escherichia coli [19]
  Activity: >128 µg/mL
[20]
  Activity: 4 µg/mL
[21]
  Activity: 2 µg/mL
[22]
  Activity: >32 µg/mL
Mycobacterium avium [23]
  Activity: >64 µg/mL
[24]
  Activity: >128 µg/mL
Mycobacterium avium [25]
  Activity: >64 µg/mL
[26]
  Activity: 1 µg/mL
Enterococcus faecalis [27]
  Activity: >128 µg/mL
[28]
  Activity: >32 µg/mL
[29]
  Activity: >32 µg/mL
Mycobacterium avium [30]
  Activity: 8 µg/mL
